Reference: ChEMBL document CHEMBL1156973, “(-)-Carbodine: enantiomeric synthesis and in vitro antiviral activity against various strains of influenza virus including H5N1 (avian influenza) and novel 2009 H1N1 (swine flu)” (Bioorg Med Chem Lett, 2010)

Assays:
[1] = Selectivity ratio of IC50 for MDCK cells to EC90 for Influenza A virus California/07/2009 /H1N1 by virus yield reduction assay; format: ADME, cell-based; details: dog, mdck
Procedure, shortened: (§1)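 IC50 (50% inhibition of uninfected MDCK cells) divided by EC90 (concentration reducing the infectious virus titer by 90% in the yield reduction assay).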

[2] = Selectivity ratio of IC50 for MDCK cells to EC50 for Influenza A virus Wisconsin/67/2005/H3N2 by neutral red dye uptake assay; format: ADME, cell-based; details: dog, mdck
Procedure, shortened: (§2)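 Neutral red uptake in MDCK cells: IC50 (50% inhibition of uninfected cells) divided by EC50 (50% inhibition of virus effect), both from replicate serial-dilution assays.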

[3] = tested on: Influenza A virus (A/Puerto Rico/8/1934(H1N1)); assay: Antiviral activity against Influenza A virus Solomon Islands/03/2006/H1N1 infected MDCK cells after 3 days by virus yield reduction assay; format: functional, Influenza A virus (A/Solomon Islands/3/2006(H1N1))
Procedure, shortened: (§3)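 Yield reduction assay: MDCK cells got serial compound dilutions and ≤300 CCID50 virus, in triplicate. Progeny virus was titrated. EC90 is the concentration reducing the infectious titer by 90%, as the mean of triplicates.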

[4] = Selectivity ratio of IC50 for MDCK cells to EC50 for Influenza B virus Malaysia/2506/2004 by neutral red dye uptake assay; format: ADME, cell-based; details: dog, mdck; procedure, shortened: as §2
[5] = tested on: Influenza A virus; assay: Antiviral activity against Influenza A virus California/07/2009 /H1N1 infected MDCK cells after 42 to 46 hrs by neutral red dye uptake assay; format: functional, organism-based, A/California/07/2009(H1N1); details: mdck
[6] = Selectivity ratio of IC50 for MDCK cells to EC50 for inhibition of virus-induced cytopathic effect of Influenza A virus Vietnam/1203/ 2004H/H5N1; format: cell-based; details: dog, mdck
Procedure, shortened: (§4)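 IC50 (50% inhibition of uninfected MDCK cells) divided by EC50 (concentration reducing virus-induced CPE by 50%, scored visually), both from replicate serial-dilution assays.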

[7] = tested on: Influenza A virus; assay: Antiviral activity against Influenza A virus Wisconsin/67/2005/H3N2 infected MDCK cells after 3 days by virus yield reduction assay; format: functional, Influenza A virus (A/Wisconsin/67/2005(H3N2)); procedure, shortened: as §3
[8] = tested on: Influenza A virus; assay: Antiviral activity against Influenza A virus Vietnam/1203/ 2004H/H5N1 infected MDCK cells after 3 days by virus yield reduction assay; format: functional, A/Viet Nam/1203/2004(H5N1)
[9] = Selectivity ratio of IC50 for MDCK cells to EC50 for Influenza A virus Solomon Islands/03/2006/H1N1 by neutral red dye uptake assay; format: ADME, cell-based; details: dog, mdck; procedure, shortened: as §2
[10] = Selectivity ratio of IC50 for MDCK cells to EC50 for Influenza A virus Gull/PA/4175/83/H5N1 by neutral red dye uptake assay; format: ADME, cell-based; details: dog, mdck; procedure, shortened: as §2
[11] = tested on: H5N1 subtype; assay: Antiviral activity against Influenza A virus Duck/MN/1525/81/H5N1 infected MDCK cells assessed as inhibition of virus-induced cytopathic effect after 3 days; format: functional, organism-based, Influenza A virus (A/duck/Minnesota/1525/1981(H5N1)); details: mdck
[12] = Selectivity ratio of IC50 for MDCK cells to EC50 for Influenza A virus Vietnam/1203/ 2004H/H5N1 by neutral red dye uptake assay; format: ADME, cell-based; details: dog, mdck; procedure, shortened: as §2
[13] = tested on: Influenza A virus; assay: Antiviral activity against Influenza A virus Wisconsin/67/2005/H3N2 infected MDCK cells assessed as inhibition of virus-induced cytopathic effect after 3 days; format: functional, organism-based, Influenza A virus (A/Wisconsin/67/2005(H3N2)); details: mdck
Procedure, shortened: (§5)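 Triplicate MDCK (ATCC CCL-34) wells got serial dilutions of compound. They were then inoculated with ≤300 CCID50, enough for ~100% CPE in control wells within 3 days, using the same inoculum for all replicates. CPE was scored visually. EC50 is the concentration reducing CPE by 50%, as the mean of triplicates.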

[14] = tested on: Influenza B virus; assay: Antiviral activity against Influenza B virus Malaysia/2506/2004 infected MDCK cells after 3 days by virus yield reduction assay; format: functional, B/Malaysia/2506/2004; procedure, shortened: as §3
[15] = tested on: H5N1 subtype; assay: Antiviral activity against Influenza A virus Gull/PA/4175/83/H5N1 infected MDCK cells assessed as inhibition of virus-induced cytopathic effect after 3 days; format: functional, organism-based, Influenza A virus (A/gull/Pennsylvania/4175/83(H5N1)); details: mdck
[16] = tested on: H5N1 subtype; assay: Antiviral activity against Influenza A virus Gull/PA/4175/83/H5N1 infected MDCK cells after 42 to 46 hrs by neutral red dye uptake assay; format: functional, organism-based, Influenza A virus (A/gull/Pennsylvania/4175/83(H5N1)); details: mdck
[17] = tested on: Influenza B virus; assay: Antiviral activity against Influenza B virus Malaysia/2506/2004 infected MDCK cells after 42 to 46 hrs by neutral red dye uptake assay; format: functional, organism-based, B/Malaysia/2506/2004; details: mdck
Procedure, shortened: (§6)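 Triplicate MDCK wells got serial compound dilutions, then ≤300 CCID50 of virus, with the same inoculum for all replicates. Antiviral effect was read by neutral red dye uptake. EC50 is the concentration giving 50% inhibition of the virus effect, as the mean of triplicates.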

[18] = Selectivity ratio of IC50 for MDCK cells to EC90 for Influenza A virus Solomon Islands/03/2006/H1N1 by virus yield reduction assay; format: ADME, cell-based; details: dog, mdck; procedure, shortened: as §1
[19] = Selectivity ratio of IC50 for MDCK cells to EC50 for Influenza A virus Duck/MN/1525/81/H5N1 by neutral red dye uptake assay; format: ADME, cell-based; details: dog, mdck; procedure, shortened: as §2
[20] = Selectivity ratio of IC50 for MDCK cells to EC90 for Influenza A virus Vietnam/1203/ 2004H/H5N1 by virus yield reduction assay; format: ADME, cell-based; details: dog, mdck; procedure, shortened: as §1
[21] = Selectivity ratio of IC50 for MDCK cells to EC50 for inhibition of virus-induced cytopathic effect of Influenza A virus Duck/MN/1525/81/H5N1; format: cell-based; details: dog, mdck; procedure, shortened: as §4
[22] = tested on: Influenza A virus; assay: Antiviral activity against Influenza A virus California/07/2009 /H1N1 infected MDCK cells after 3 days by virus yield reduction assay; format: functional, A/California/07/2009(H1N1)
[23] = Selectivity ratio of IC50 for MDCK cells to EC90 for Influenza A virus Hong Kong/213/2003/H5N1 by virus yield reduction assay; format: ADME, cell-based; details: dog, mdck; procedure, shortened: as §1
[24] = Selectivity ratio of IC50 for MDCK cells to EC50 for inhibition of virus-induced cytopathic effect of Influenza A virus California/07/2009 /H1N1; format: cell-based; details: dog, mdck; procedure, shortened: as §4
[25] = Selectivity ratio of IC50 for MDCK cells to EC50 for inhibition of virus-induced cytopathic effect of Influenza B virus Malaysia/2506/2004; format: cell-based; details: dog, mdck; procedure, shortened: as §4
[26] = tested on: H5N1 subtype; assay: Antiviral activity against Influenza A virus Duck/MN/1525/81/H5N1 infected MDCK cells after 3 days by virus yield reduction assay; format: functional, Influenza A virus (A/duck/Minnesota/1525/1981(H5N1))
[27] = Selectivity ratio of IC50 for MDCK cells to EC50 for inhibition of virus-induced cytopathic effect of Influenza A virus Wisconsin/67/2005/H3N2; format: cell-based; details: dog, mdck; procedure, shortened: as §4
[28] = Selectivity ratio of IC50 for MDCK cells to EC50 for Influenza A virus Hong Kong/213/2003/H5N1 by neutral red dye uptake assay; format: ADME, cell-based; details: dog, mdck; procedure, shortened: as §2
[29] = Selectivity ratio of IC50 for MDCK cells to EC90 for Influenza A virus Wisconsin/67/2005/H3N2 by virus yield reduction assay; format: ADME, cell-based; details: dog, mdck; procedure, shortened: as §1
[30] = tested on: H5N1 subtype; assay: Antiviral activity against Influenza A virus Hong Kong/213/2003/H5N1 infected MDCK cells after 42 to 46 hrs by neutral red dye uptake assay; format: functional, organism-based, Influenza A virus (A/Hong Kong/213/2003(H5N1)); details: mdck
[31] = Selectivity ratio of IC50 for MDCK cells to EC90 for Influenza B virus Malaysia/2506/2004 by virus yield reduction assay; format: ADME, cell-based; details: dog, mdck; procedure, shortened: as §1
[32] = tested on: Influenza A virus; assay: Antiviral activity against Influenza A virus Vietnam/1203/ 2004H/H5N1 infected MDCK cells after 42 to 46 hrs by neutral red dye uptake assay; format: functional, organism-based, A/Viet Nam/1203/2004(H5N1); details: mdck
[33] = tested on: Influenza B virus; assay: Antiviral activity against Influenza B virus Malaysia/2506/2004 infected MDCK cells assessed as inhibition of virus-induced cytopathic effect after 3 days; format: functional, organism-based, B/Malaysia/2506/2004; details: mdck; procedure, shortened: as §5
[34] = tested on: Influenza A virus; assay: Antiviral activity against Influenza A virus Wisconsin/67/2005/H3N2 infected MDCK cells after 42 to 46 hrs by neutral red dye uptake assay; format: functional, organism-based, Influenza A virus (A/Wisconsin/67/2005(H3N2)); details: mdck; procedure, shortened: as §6
[35] = tested on: H5N1 subtype; assay: Antiviral activity against Influenza A virus Duck/MN/1525/81/H5N1 infected MDCK cells after 42 to 46 hrs by neutral red dye uptake assay; format: functional, organism-based, Influenza A virus (A/duck/Minnesota/1525/1981(H5N1)); details: mdck
[36] = tested on: Influenza A virus; assay: Antiviral activity against Influenza A virus Vietnam/1203/ 2004H/H5N1 infected MDCK cells assessed as inhibition of virus-induced cytopathic effect after 3 days; format: functional, organism-based, A/Viet Nam/1203/2004(H5N1); details: mdck
[37] = Selectivity ratio of IC50 for MDCK cells to EC90 for Influenza A virus Duck/MN/1525/81/H5N1 by virus yield reduction assay; format: ADME, cell-based; details: dog, mdck; procedure, shortened: as §1
[38] = tested on: H5N1 subtype; assay: Antiviral activity against Influenza A virus Hong Kong/213/2003/H5N1 infected MDCK cells after 3 days by virus yield reduction assay; format: functional, Influenza A virus (A/Hong Kong/213/2003(H5N1))
[39] = Selectivity ratio of IC50 for MDCK cells to EC50 for inhibition of virus-induced cytopathic effect of Influenza A virus Gull/PA/4175/83/H5N1; format: cell-based; details: dog, mdck; procedure, shortened: as §4
[40] = Antiviral activity against Influenza A virus Solomon Islands/03/2006/H1N1 infected MDCK cells assessed as inhibition of virus-induced cytopathic effect after 3 days; format: functional, organism-based, Influenza A virus (A/Solomon Islands/3/2006(H1N1)); details: mdck; procedure, shortened: as §5
[41] = Selectivity ratio of IC50 for MDCK cells to EC50 for Influenza A virus California/07/2009 /H1N1 by neutral red dye uptake assay; format: ADME, cell-based; details: dog, mdck; procedure, shortened: as §2
[42] = tested on: Influenza A virus (A/Puerto Rico/8/1934(H1N1)); assay: Antiviral activity against Influenza A virus Solomon Islands/03/2006/H1N1 infected MDCK cells after 42 to 46 hrs by neutral red dye uptake assay; format: functional, organism-based, Influenza A virus (A/Solomon Islands/3/2006(H1N1)); details: mdck; procedure, shortened: as §6
[43] = tested on: Influenza A virus; assay: Antiviral activity against Influenza A virus California/07/2009 /H1N1 infected MDCK cells assessed as inhibition of virus-induced cytopathic effect after 3 days; format: functional, organism-based, A/California/07/2009(H1N1); details: mdck
[44] = Selectivity ratio of IC50 for MDCK cells to EC50 for inhibition of virus-induced cytopathic effect of Influenza A virus Solomon Islands/03/2006/H1N1; format: cell-based; details: dog, mdck; procedure, shortened: as §4

Nc1ccn([C@@H]2C[C@H](CO)[C@@H](O)[C@H]2O)c(=O)n1 (racemic)
Ratio [1]: > 94 | Ratio IC50/EC50 [2]: > 90 | EC90 [3]: 2300 nM | Ratio IC50/EC50 [4]: > 318 | EC50 [5]: 1900 nM | Ratio IC50/EC50 [6]: > 414 | EC90 [7]: 3500 nM | EC90 [8]: 12100 nM | Ratio IC50/EC50 [9]: > 207 | Ratio IC50/EC50 [10]: > 296 | EC50 [11]: 2400 nM | Ratio IC50/EC50 [12]: > 143 | EC50 [13]: 2800 nM | EC90 [14]: 3800 nM | EC50 [15]: 1100 nM | EC50 [16]: 1400 nM | EC50 [17]: 1300 nM | Ratio [18]: > 180 | Ratio IC50/EC50 [19]: > 83 | Ratio [20]: > 34 | Ratio IC50/EC50 [21]: > 173 | EC90 [22]: 4400 nM | Ratio [23]: > 207 | Ratio IC50/EC50 [24]: > 276 | Ratio IC50/EC50 [25]: > 518 | EC90 [26]: 17600 nM | Ratio IC50/EC50 [27]: > 148 | Ratio IC50/EC50 [28]: > 230 | Ratio [29]: > 118 | EC50 [30]: 1800 nM | Ratio [31]: > 109 | EC50 [32]: 2900 nM | EC50 [33]: 800 nM | EC50 [34]: 4600 nM | EC50 [35]: 5000 nM | EC50 [36]: 1000 nM | Ratio [37]: > 24 | EC90 [38]: 2000 nM | Ratio IC50/EC50 [39]: > 376 | EC50 [40]: 1900 nM | Ratio IC50/EC50 [41]: > 218 | EC50 [42]: 2000 nM | EC50 [43]: 1500 nM | Ratio IC50/EC50 [44]: > 218
